Laboratory results from ChEMBL document CHEMBL1649093, “Phthalazinone pyrazoles as potent, selective, and orally bioavailable inhibitors of Aurora-A kinase” (J Med Chem, 2011).
In brackets after ≈: the same amount, converted by molar mass. Activity calls are given as the source filed them. The rule behind the calls is not given here.

Columns and labels:
[1] = target: Aurora kinase B (Homo sapiens, UniProt Q96GD4); experiment: Inhibition of Aurora B by ELISA
Summary of the method: (§1)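 ELISA on plates coated with GST fusion carrying histone H3 residues 1-15, blocked with 1 mg/mL I-block. Aurora-A or Aurora-B kinase reacted with compound and 30 μM ATP in kinase buffer with 1 μg/mL I-block; stopped after 40 min with 25 mM EDTA. Phosphorylation read with anti-phospho-histone H3 (Ser10) 6G3 mAb. IC50 from triplicate averages.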

[2] = Selectivity for Aurora A over Aurora B
[3] = tested on: COLO 205; experiment: Cytotoxicity against human COLO205 cells; type: functional, cell-based
[4] = tested on: HCT-116; experiment: Cytotoxicity against human HCT116 cells after 5 days by celltiter-glo assay; type: functional, cell-based; settings: HCT-116, 120 h
[5] = tested on: MCF7; experiment: Cytotoxicity against human MCF7 cells; type: functional, cell-based
[6] = target: T1, Aurora kinase A (Homo sapiens, UniProt O14965); experiment: Inhibition of Aurora A by ELISA; summary of the method: as §1
T1 sequence (O14965 whole entry): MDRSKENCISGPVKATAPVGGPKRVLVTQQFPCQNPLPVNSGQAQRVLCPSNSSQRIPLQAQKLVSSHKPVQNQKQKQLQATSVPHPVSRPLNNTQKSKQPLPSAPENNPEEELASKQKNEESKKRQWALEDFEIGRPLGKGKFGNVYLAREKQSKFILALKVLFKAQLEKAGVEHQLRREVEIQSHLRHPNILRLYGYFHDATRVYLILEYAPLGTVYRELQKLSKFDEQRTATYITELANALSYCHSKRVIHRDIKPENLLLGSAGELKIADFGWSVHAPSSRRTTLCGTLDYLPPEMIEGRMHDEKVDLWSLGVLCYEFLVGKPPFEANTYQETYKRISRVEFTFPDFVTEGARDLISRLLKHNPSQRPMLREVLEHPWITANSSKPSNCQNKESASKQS

[7] = target: Cytochrome P450 3A4 (Homo sapiens, UniProt P08684); experiment: Inhibition of CYP3A4; type: ADME
[8] = Clearance in mouse microsome measured per mg of protein; type: ADME, Liver; settings: microsomes
[9] = target: Cytochrome P450 2C9 (Homo sapiens, UniProt P11712); experiment: Inhibition of CYP2C9; type: ADME
[10] = Clearance in rat hepatocytes measured per 10^6 cells; type: ADME, cell-based, Liver, Hepatocyte
[11] = Aqueous solubility of the compound; type: physicochemical; settings: buffer
[12] = target: hERG (KCNH2) (Homo sapiens, UniProt Q12809); experiment: Inhibition of human ERG at 10 uM
[13] = target: Cytochrome P450 2D6 (Homo sapiens, UniProt P10635); experiment: Inhibition of CYP2D6; type: ADME
[14] = tested on: MCF7; experiment: Induction of cell cycle arrest in human MCF7 cells assessed as accumulation at G2/M phase at 10 uM after 24 hrs by immunostaining; type: functional, cell-based
[15] = Clearance in human microsome measured per mg of protein; type: ADME; settings: microsomes

Cytochrome P450 3A4, sequence (P08684 whole entry): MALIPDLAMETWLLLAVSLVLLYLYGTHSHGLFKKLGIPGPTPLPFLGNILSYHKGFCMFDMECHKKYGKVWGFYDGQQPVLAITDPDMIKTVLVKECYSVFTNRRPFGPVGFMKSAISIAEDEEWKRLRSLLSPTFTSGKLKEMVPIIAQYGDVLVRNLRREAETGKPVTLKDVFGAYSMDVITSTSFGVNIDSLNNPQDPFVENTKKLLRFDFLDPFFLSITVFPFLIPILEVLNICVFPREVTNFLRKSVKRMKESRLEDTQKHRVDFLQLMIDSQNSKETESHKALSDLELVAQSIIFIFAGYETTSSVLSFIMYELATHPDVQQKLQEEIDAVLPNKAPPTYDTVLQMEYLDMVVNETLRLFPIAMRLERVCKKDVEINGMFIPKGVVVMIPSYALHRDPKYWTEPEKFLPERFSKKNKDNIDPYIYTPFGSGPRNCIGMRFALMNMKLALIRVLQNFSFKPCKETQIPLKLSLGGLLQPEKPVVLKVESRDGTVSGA
Cytochrome P450 2D6, sequence (P10635 whole entry): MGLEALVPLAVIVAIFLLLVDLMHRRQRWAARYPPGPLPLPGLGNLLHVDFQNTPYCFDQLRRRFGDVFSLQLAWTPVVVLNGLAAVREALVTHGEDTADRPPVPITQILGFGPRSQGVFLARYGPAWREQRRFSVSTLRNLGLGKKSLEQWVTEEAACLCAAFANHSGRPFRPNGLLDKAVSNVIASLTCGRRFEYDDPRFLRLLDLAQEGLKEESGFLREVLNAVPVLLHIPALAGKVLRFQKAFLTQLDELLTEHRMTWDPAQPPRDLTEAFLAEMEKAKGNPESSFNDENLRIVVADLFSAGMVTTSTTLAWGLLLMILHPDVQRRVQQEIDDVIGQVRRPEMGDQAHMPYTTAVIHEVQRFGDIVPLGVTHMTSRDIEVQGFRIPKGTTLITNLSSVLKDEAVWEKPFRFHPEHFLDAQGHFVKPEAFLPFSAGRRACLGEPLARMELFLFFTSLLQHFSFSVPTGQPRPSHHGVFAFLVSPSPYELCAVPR
Cytochrome P450 2C9, sequence (P11712 whole entry): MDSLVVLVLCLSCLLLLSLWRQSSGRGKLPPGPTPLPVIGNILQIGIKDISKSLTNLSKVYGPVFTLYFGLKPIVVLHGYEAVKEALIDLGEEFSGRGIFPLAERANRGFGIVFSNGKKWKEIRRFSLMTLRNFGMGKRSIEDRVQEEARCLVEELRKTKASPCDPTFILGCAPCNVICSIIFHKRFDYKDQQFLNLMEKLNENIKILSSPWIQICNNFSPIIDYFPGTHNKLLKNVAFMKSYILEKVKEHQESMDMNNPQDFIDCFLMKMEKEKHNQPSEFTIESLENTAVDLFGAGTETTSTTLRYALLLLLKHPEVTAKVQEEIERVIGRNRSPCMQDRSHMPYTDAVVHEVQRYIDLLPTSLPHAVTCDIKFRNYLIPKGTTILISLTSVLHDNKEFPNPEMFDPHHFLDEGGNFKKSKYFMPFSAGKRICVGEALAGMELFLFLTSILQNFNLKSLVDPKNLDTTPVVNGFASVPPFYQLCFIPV
Aurora kinase B, sequence (Q96GD4 whole entry, the tested form may be a part): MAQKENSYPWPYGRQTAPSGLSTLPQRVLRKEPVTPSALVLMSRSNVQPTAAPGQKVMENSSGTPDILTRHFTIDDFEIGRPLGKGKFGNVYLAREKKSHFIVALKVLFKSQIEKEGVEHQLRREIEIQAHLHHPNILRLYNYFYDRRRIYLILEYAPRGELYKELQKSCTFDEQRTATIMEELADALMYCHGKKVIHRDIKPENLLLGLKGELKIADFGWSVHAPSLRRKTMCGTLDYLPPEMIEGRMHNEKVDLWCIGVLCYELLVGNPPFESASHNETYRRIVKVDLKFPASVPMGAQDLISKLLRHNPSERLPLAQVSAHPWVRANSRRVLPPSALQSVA
hERG (KCNH2), sequence (Q12809 whole entry): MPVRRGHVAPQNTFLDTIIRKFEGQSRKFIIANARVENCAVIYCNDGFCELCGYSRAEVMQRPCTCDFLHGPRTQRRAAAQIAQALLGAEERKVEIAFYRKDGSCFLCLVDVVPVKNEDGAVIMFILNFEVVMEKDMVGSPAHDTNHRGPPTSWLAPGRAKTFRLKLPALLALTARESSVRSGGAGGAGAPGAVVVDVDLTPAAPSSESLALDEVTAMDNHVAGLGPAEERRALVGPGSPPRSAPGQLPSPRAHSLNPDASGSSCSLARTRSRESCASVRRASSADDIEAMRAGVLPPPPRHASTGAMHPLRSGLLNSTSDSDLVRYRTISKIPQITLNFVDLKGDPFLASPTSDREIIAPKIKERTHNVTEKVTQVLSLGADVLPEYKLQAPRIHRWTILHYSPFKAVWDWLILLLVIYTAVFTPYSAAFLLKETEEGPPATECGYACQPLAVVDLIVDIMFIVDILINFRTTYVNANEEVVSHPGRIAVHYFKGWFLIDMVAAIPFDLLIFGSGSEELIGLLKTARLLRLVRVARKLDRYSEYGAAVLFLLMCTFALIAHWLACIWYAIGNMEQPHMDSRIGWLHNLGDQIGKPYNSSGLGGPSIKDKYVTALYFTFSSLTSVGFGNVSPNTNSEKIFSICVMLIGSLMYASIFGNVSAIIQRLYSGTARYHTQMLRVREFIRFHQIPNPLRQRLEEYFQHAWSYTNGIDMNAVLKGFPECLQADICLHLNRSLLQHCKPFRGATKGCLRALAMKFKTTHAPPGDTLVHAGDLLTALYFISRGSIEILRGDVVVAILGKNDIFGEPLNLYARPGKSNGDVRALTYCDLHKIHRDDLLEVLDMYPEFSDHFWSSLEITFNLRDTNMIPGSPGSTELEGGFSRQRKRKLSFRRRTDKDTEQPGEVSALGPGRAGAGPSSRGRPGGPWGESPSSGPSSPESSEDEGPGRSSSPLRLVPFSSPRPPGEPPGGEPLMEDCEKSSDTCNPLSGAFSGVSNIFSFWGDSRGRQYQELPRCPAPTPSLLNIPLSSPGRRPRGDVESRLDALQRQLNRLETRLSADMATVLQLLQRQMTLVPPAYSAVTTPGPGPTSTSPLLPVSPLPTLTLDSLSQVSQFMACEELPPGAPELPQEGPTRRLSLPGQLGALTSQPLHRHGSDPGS

| SMILES | IC50 [1] [µM] | Selectivity ratio [2] | IC50 [6] [µM] | IC50 [7] [µM] | microsomal CLint [8] [µL/min/mg] | IC50 [9] [µM] | hepatocyte CLint [10] [µL/min/1e6 cells] | solubility [11] [µg/mL] | IC50 [13] [µM] | microsomal CLint [15] [µL/min/mg] | IC50 [3] [µM] | IC50 [4] [µM] | IC50 [5] [µM] | inhibition at 10 µM [12] [%] | Activity [14] |
| --- | --- | --- | --- | --- | --- | --- | --- | --- | --- | --- | --- | --- | --- | --- | --- |
| Cc1cccc(-n2nc(Nc3cc(C)[nH]n3)c3ccccc3c2=O)c1 | > 100 | > 1000 | 0.024 |  |  |  |  |  |  |  | 3.2 | 2.3 | 2.9 |  |  |
| Cc1cc(Nc2nn(-c3ccc(C(C)(C)C)cc3)c(=O)c3ccccc23)n[nH]1 | > 50 | > 1000 | 0.24 |  |  |  |  |  |  |  |  | 0.06 | 0.78 |  |  |
| COc1ccc(Cn2nc(Nc3cc(C)[nH]n3)c3ccccc3c2=O)cc1 | 46 |  | 0.032 |  |  |  |  |  |  |  | 4.2 | 1.2 | > 30 |  |  |
| Cc1cc(Nc2nn(-c3ccccc3)c(=O)c3ccccc23)n[nH]1 |  |  |  | > 50 | 15.7 | > 50 | 2.3 | 1.2 (≈ 3.78 µM) | > 50 |  |  |  |  | 20 |  |
| Cc1ccc(-n2nc(Nc3cc[nH]n3)c3ccccc3c2=O)cc1 |  | > 1000 | 1 |  |  |  |  |  |  |  |  |  |  |  |  |
| Cc1cc(Nc2nn(-c3ccc(Cl)cc3)c(=O)c3ccccc23)n[nH]1 | > 100 | > 1000 | 0.093 |  |  |  |  |  |  |  | 2.2 | 0.82 | 11.4 |  |  |
| Cc1cc(Nc2nn(CC(=O)c3ccccc3)c(=O)c3ccccc23)n[nH]1 | > 100 | > 1000 | 0.071 |  |  |  |  |  |  |  | > 30 | 5.44 | > 30 |  |  |
| Cc1ccc(-n2nc(Nc3cc(C)[nH]n3)c3ccccc3c2=O)cc1 | > 100 | > 1000 | 0.023 |  |  |  |  |  |  |  | 3.6 | 0.24 | > 30 |  |  |
| COc1ccc(-n2nc(Nc3cc(C)[nH]n3)c3ccccc3c2=O)cc1 | > 100 |  | 0.029 |  |  |  |  |  |  |  | 3.7 | 0.7 | 3.6 |  |  |
| Cc1cc(Nc2nn(Cc3cc(F)ccc3F)c(=O)c3ccccc23)n[nH]1 | > 100 |  | 0.025 |  |  |  |  |  |  |  | 3.8 | 0.57 | > 30 |  |  |
| Cc1cc(Nc2nn(-c3ccc(F)cc3)c(=O)c3ccccc23)n[nH]1 | > 100 |  | 0.037 |  |  |  |  |  |  |  | 1.6 | 0.8 | 1.6 |  |  |
| Cc1cc(Nc2nn(Cc3ccc(S(C)(=O)=O)cc3)c(=O)c3ccccc23)n[nH]1 | 34 |  | 0.056 |  |  |  |  |  |  |  | 4.5 | 1.7 | 4.5 |  |  |
| Cc1cc(Nc2nn(Cc3ccc(F)cc3)c(=O)c3ccccc23)n[nH]1 | 69 | > 1000 | 0.014 |  |  |  |  |  |  |  | 17 | 1.4 | > 30 |  |  |
| O=c1c2ccccc2c(Nc2n[nH]c3ccccc23)nn1-c1ccccc1 |  | > 1000 | 14 |  |  |  |  |  |  |  |  |  |  |  |  |
| CC(=O)Nc1ccc(Cn2nc(Nc3cc[nH]n3)c3ccccc3c2=O)cc1 | 34 |  |  |  |  |  |  |  |  |  |  | > 30 | > 30 |  |  |
| COc1ccc(C(=O)Cn2nc(Nc3cc(C)[nH]n3)c3ccccc3c2=O)cc1 | > 100 | > 1000 | 0.067 |  |  |  |  |  |  |  | > 30 | > 30 | > 30 |  |  |
| Cc1cc(Nc2nn(Cc3cc(F)cc(F)c3)c(=O)c3ccccc23)n[nH]1 | > 100 | > 1000 | 0.049 |  |  |  |  |  |  |  | 2.3 | 0.5 | 2.6 |  |  |
| COc1cccc(C(=O)Cn2nc(Nc3cc(C)[nH]n3)c3ccccc3c2=O)c1 | 67 | > 1000 | 0.1 |  |  |  |  |  |  |  | > 30 | 2.7 | > 30 |  |  |
| Cc1cc(Nc2nn(Cc3ccccc3)c(=O)c3ccccc23)n[nH]1 | > 100 | > 1000 |  | > 50 | 28 | 42 | 2.4 | 1.9 (≈ 5.73 µM) | > 50 | 7.4 | 4.4 | 1.5 | 12.6 |  | Active |
| Cc1cc(Nc2nn(CC(=O)c3ccc(C(F)(F)F)cc3)c(=O)c3ccccc23)n[nH]1 | > 100 | > 1000 | 0.72 |  |  |  |  |  |  |  | > 30 | > 30 | > 30 |  |  |

Further lines, with some results ahead:

| IC50 [1] [µM] | Selectivity ratio [2] | IC50 [6] [µM] | IC50 [7] [µM] | microsomal CLint [8] [µL/min/mg] | IC50 [9] [µM] | hepatocyte CLint [10] [µL/min/1e6 cells] | solubility [11] [µg/mL] | IC50 [13] [µM] | microsomal CLint [15] [µL/min/mg] | SMILES | IC50 [3] [µM] | IC50 [4] [µM] | IC50 [5] [µM] | inhibition at 10 µM [12] [%] | Activity [14] |
| --- | --- | --- | --- | --- | --- | --- | --- | --- | --- | --- | --- | --- | --- | --- | --- |
| 12.7 |  | 0.017 |  |  |  |  |  |  |  | Cc1cc(Nc2nn(Cc3cccnc3)c(=O)c3ccccc23)n[nH]1 | 4.1 | 2.9 | 13.4 |  |  |
| 15 |  | 0.093 |  |  |  |  |  |  |  | CC(=O)Nc1ccc(Cn2nc(Nc3cc(C)[nH]n3)c3ccccc3c2=O)cc1 | > 30 | 4.2 | > 30 |  |  |
| 17 |  | 0.27 |  |  |  |  |  |  |  | Cc1cc(Nc2nn(C)c(=O)c3ccccc23)n[nH]1 | > 30 | 5.2 | > 30 |  |  |
| 34 |  | 0.115 |  |  |  |  |  |  |  | Cc1cc(Nc2nn(CC(C)C)c(=O)c3ccccc23)n[nH]1 |  | 1.1 | 4.2 |  |  |
| 15 | > 1000 | 0.066 |  |  |  |  |  |  |  | Cc1cc(Nc2nn(CC(F)(F)F)c(=O)c3ccccc23)n[nH]1 |  | 1.8 | 4.5 |  |  |
| 24 |  | 0.12 |  |  |  |  |  |  |  | Cc1cc(Nc2nn(Cc3csc(C)n3)c(=O)c3ccccc23)n[nH]1 | > 30 | 4.18 | > 30 |  |  |
| 0.93 |  | 0.109 |  |  |  |  |  |  |  | Cc1cc(Nc2nn(Cc3ccc([N+](=O)[O-])cc3)c(=O)c3ccccc23)n[nH]1 |  | 1.4 | > 30 |  |  |
| 28 | > 1000 | 0.036 |  |  |  |  |  |  |  | COc1cccc(Cn2nc(Nc3cc(C)[nH]n3)c3ccccc3c2=O)c1 | 3.6 | 0.66 | > 30 |  |  |
| 27 |  | 0.27 |  |  |  |  |  |  |  | Cc1cc(Nc2nn(Cc3ccncc3)c(=O)c3ccccc23)n[nH]1 | 13 | 20.2 | > 30 |  |  |
| 22 | > 1000 | 0.65 |  |  |  |  |  |  |  | Cc1cc(Nc2n[nH]c(=O)c3ccccc23)n[nH]1 |  |  |  |  |  |
| 30 | > 1000 | 0.035 | > 50 |  | > 50 |  | 7 (≈ 24.7 µM) | > 50 |  | Cc1cc(Nc2nn(C(C)C)c(=O)c3ccccc23)n[nH]1 | 1.7 | 0.4 | 1.6 |  |  |
